# Data as given in ChEMBL document CHEMBL1158019, “A new pregnane glycoside from Dioscorea collettii var. hypoglauca” (1999).
# Active and inactive are the calls of the source. The rule behind the calls is not given here.
# Key:
# [1] = test system: Pyricularia; assay: Morphological deformation in Pyricularia oryzae mycelia; type: functional
# In short: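 Mycelia germinated from P. oryzae conidia were scored for morphological deformation. The endpoint was the minimum morphological deformation concentration (MMDC), the lowest concentration that produced deformation. Griseofulvin and fusarelin A served as positive controls.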
# [2] = test system: LNCaP; assay: Cytotoxicity against human LNCaP cells after 5 days by MTT assay; type: functional, cell-based
# In short: (§1)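 Cells grown in RPMI 1640 with 10% heat-inactivated FCS, 100 IU/mL penicillin and 100 µg/mL streptomycin. 1000 cells seeded per well; test samples added in fresh medium 24 h later, then 5 days at 37 °C. MTT (2 mg/mL solution) added for 4 h; cells dissolved in DMSO for 10 min; A540 read. Untreated cells taken as 100% survival; IC50 from viability-concentration plots; etoposide positive control.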
# [3] = test system: HT-29; assay: Cytotoxicity against human HT-29 cells after 5 days by MTT assay; type: functional, cell-based; in short: as §1
# [4] = test system: HCT-15; assay: Cytotoxicity against human HCT-15 cells after 5 days by MTT assay; type: functional, cell-based; in short: as §1
# [5] = test system: T47D; assay: Cytotoxicity against human T47D cells after 5 days by MTT assay; type: functional, cell-based
# In short: as §1, with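 “FCS, penicillin/streptomycin” for “FCS, 100 IU/mL penicillin”, “and 5” for “and 100”, “µg/mL insulin.” for “µg/mL streptomycin.”, “min; absorbance read at 540 nm.” for “min; A540 read.”, “cells set” for “cells taken”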
# [6] = test system: MDA-MB-231; assay: Cytotoxicity against human MDA-MB-231 cells after 5 days by MTT assay; type: functional, cell-based
# In short: as §1, with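 “FCS, penicillin/streptomycin” for “FCS, 100 IU/mL penicillin”, “and 5” for “and 100”, “µg/mL insulin.” for “µg/mL streptomycin.”, “min; absorbance read at 540 nm.” for “min; A540 read.”, “cells set” for “cells taken”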
# [7] = test system: PC-3; assay: Cytotoxicity against human PC-3 cells after 5 days by MTT assay; type: functional, cell-based; in short: as §1
SMILES,Activity [1] [µM],Activity [2],Activity [3],Activity [4],Activity [5],Activity [6],Activity [7]
CC(=O)C1=CC[C@H]2[C@@H]3CC=C4C[C@@H](O[C@@H]5O[C@H](CO)[C@@H](O[C@@H]6O[C@@H](C)[C@H](O)[C@@H](O)[C@H]6O)[C@H](O)[C@H]5O[C@@H]5O[C@@H](C)[C@H](O)[C@@H](O)[C@H]5O)CC[C@]4(C)[C@H]3CC[C@]12C,236,inactive,inactive,inactive,inactive,inactive,inactive
CC(=O)[C@H]1[C@@H](OC(=O)CCC(C)CO[C@@H]2O[C@H](CO)[C@@H](O)[C@H](O)[C@H]2O)C[C@H]2[C@@H]3CC=C4C[C@@H](O[C@@H]5O[C@H](CO)[C@@H](O[C@@H]6O[C@@H](C)[C@H](O)[C@@H](O)[C@H]6O)[C@H](O)[C@H]5O[C@@H]5O[C@@H](C)[C@H](O)[C@@H](O)[C@H]5O)CC[C@]4(C)[C@H]3CC[C@@]21C (some centres undefined) [HYPOGLAUCIN G],135,inactive,inactive,inactive,inactive,inactive,inactive
